Measurements reported in ChEMBL document CHEMBL1131833, “Synthesis and cytotoxic activity of N-(2-pyridylsulfenyl)urea derivatives. A new class of potential antineoplastic agents” (Bioorg Med Chem Lett, 1999).
pIC50: −log10 of the molar value.

Key:
Assay type in all cases: functional, cell-based
MEL-AC cell line = assay: Cytotoxicity against MEL-AC melanoma cell line; conditions: Homo sapiens
How it was run: (§1)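 Growth inhibition read by cell counting after 3 days of continuous exposure to 100, 10, 1, 0.1 or 0.01 µM compound. Parallel cultures counted daily to confirm exponential growth. IC50 from the counts; where inhibition stayed low across the range, reported as > highest tested concentration.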

K562 = assay: Cytotoxicity against K-562 myelocytic leukemia cell line; conditions: Homo sapiens; how it was run: as §1
CCRF-CEM = assay: Cytotoxicity against CCRF-CEM lymphocytic leukemia cell line; conditions: Homo sapiens; how it was run: as §1
HT-29 = assay: Cytotoxicity against HT-29 colon carcinoma cell line; conditions: Homo sapiens; how it was run: as §1
Calu-1 = assay: Cytotoxicity against HTB-54 lung carcinoma cell line; conditions: Homo sapiens; how it was run: as §1
Homo sapiens = species on record: Homo sapiens; assay: Cytotoxicity against normal PMBC cells in clonogenic assay
How it was run: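 Human peripheral blood mononuclear cells at 2.0-2.5 ×10^6 cells/mL in Iscove's medium. Clonogenic methylcellulose culture (0.9% final) with 30% fetal calf serum, 10% PHA-LCM and 6 U recombinant human erythropoietin plus compound, 14 days at 37°C. Colonies counted; at least 3 independent experiments, each in triplicate, per compound and concentration.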

Compound	pIC50 (MEL-AC cell line)	pIC50 (K562)	pIC50 (CCRF-CEM)	pIC50 (HT-29)	pIC50 (Calu-1)	pIC50 (Homo sapiens)
CCOC(=O)c1cccnc1S(=O)(=O)NC(=O)Nc1ncccn1	5.92	4.28	5.46	< 4.00	5.80	–
CCOC(=O)c1cccnc1SNC(=O)Nc1ncccn1	4.47	6.00	4.82	5.32	5.74	4.87
COc1cccc2c1C(=O)c1c(O)c3c(c(O)c1C2=O)C[C@@](O)(C(=O)CO)C[C@@H]3O[C@H]1C[C@H](N)[C@H](O)[C@H](C)O1 [DOXORUBICIN]	5.92	6.00	–	6.15	5.96	4.40
CCOC(=O)c1cccnc1SNC(=O)Nc1nc(OC)cc(OC)n1	4.37	4.37	6.15	4.02	4.13	–
CCOC(=O)c1cc([N+](=O)[O-])cnc1SNC(=O)Nc1ncccn1	6.70	6.70	5.82	< 4.00	4.85	–
CCOC(=O)c1cccnc1S(=O)(=O)NC(=O)Nc1ccc(Cl)cc1	< 4.00	4.85	5.37	< 4.00	< 4.00	–
